# According to ChEMBL document CHEMBL3352372, “Design, synthesis and 3D-QSAR studies of new diphenylamine containing 1,2,4-triazoles as potential antitubercular agents” (Eur J Med Chem, 2014):
# Test system: Mycobacterium tuberculosis
# Assay: Antitubercular activity Mycobacterium tuberculosis H37Rv assessed as growth inhibition after 5 days by MABA method
# Format: functional
# Conditions: not given
# Method in brief: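 Log-phase H37Rv was diluted to a final OD550 of 0.05 in Middlebrook 7H9 broth, and compounds in DMSO were added in 96-well plates. After a further 24 h at 37 °C/5% CO2, fluorescence was read (ex 544 nm, em 590 nm). Inhibition was scored against the untreated control, with >90% inhibition counted as active in the initial screen.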
row,Structure (SMILES),-logMIC
1,O=c1c2ccccc2nc2n(/N=C/c3ccccc3)c(Cc3ccccc3Nc3c(Cl)cccc3Cl)nn12,4.903
2,COc1ccc(/C=N/n2c(Cc3ccccc3Nc3c(Cl)cccc3Cl)nn(CN3CCCCC3)c2=S)cc1,4.903
3,O=C1CSC(c2cccs2)N1n1c(Cc2ccccc2Nc2c(Cl)cccc2Cl)n[nH]c1=S (stereo not drawn),4.602
4,O=c1c2ccccc2nc2n(/N=C/c3cccs3)c(Cc3ccccc3Nc3c(Cl)cccc3Cl)nn12,4.903
5,COc1ccc(/C=N/n2c(Cc3ccccc3Nc3c(Cl)cccc3Cl)nn(CN3CCOCC3)c2=S)cc1OC,5.204
6,S=c1n(CN2CCCCC2)nc(Cc2ccccc2Nc2c(Cl)cccc2Cl)n1/N=C/c1ccccc1,5.204
7,S=c1n(CN2CCOCC2)nc(Cc2ccccc2Nc2c(Cl)cccc2Cl)n1/N=C/c1cccs1,5.796
8,O=c1c2ccccc2nc2n(/N=C/c3ccco3)c(Cc3ccccc3Nc3c(Cl)cccc3Cl)nn12,4.602
9,COc1ccc(/C=N/n2c(Cc3ccccc3Nc3c(Cl)cccc3Cl)nn(CN3CCCCC3)c2=S)cc1OC,4.903
10,S=c1n(CN2CCOCC2)nc(Cc2ccccc2Nc2c(Cl)cccc2Cl)n1/N=C/c1ccccc1,6.699
11,O=c1c2ccccc2nc2n(/N=C/c3ccncc3)c(Cc3ccccc3Nc3c(Cl)cccc3Cl)nn12,4.602

# Same assay, conditions: Mycobacterium tuberculosis, H37Rv, 120 h
row,Structure (SMILES),MIC
1,NNC(=O)c1ccncc1 [ISONIAZID],< 0.2 µM
2,O=c1c2ccccc2nc2n(/N=C/c3ccccc3)c(Cc3ccccc3Nc3c(Cl)cccc3Cl)nn12,12.5 µM
3,COc1ccc(/C=N/n2c(Cc3ccccc3Nc3c(Cl)cccc3Cl)nn(CN3CCCCC3)c2=S)cc1,12.5 µM
4,O=C1CSC(c2cccs2)N1n1c(Cc2ccccc2Nc2c(Cl)cccc2Cl)n[nH]c1=S (stereo not drawn),25 µM
5,O=c1c2ccccc2nc2n(/N=C/c3cccs3)c(Cc3ccccc3Nc3c(Cl)cccc3Cl)nn12,12.5 µM
6,COc1ccc(/C=N/n2c(Cc3ccccc3Nc3c(Cl)cccc3Cl)nn(CN3CCOCC3)c2=S)cc1OC,6.25 µM
7,S=c1n(CN2CCCCC2)nc(Cc2ccccc2Nc2c(Cl)cccc2Cl)n1/N=C/c1ccccc1,6.25 µM
8,S=c1n(CN2CCOCC2)nc(Cc2ccccc2Nc2c(Cl)cccc2Cl)n1/N=C/c1cccs1,1.6 µM
9,O=c1c2ccccc2nc2n(/N=C/c3ccco3)c(Cc3ccccc3Nc3c(Cl)cccc3Cl)nn12,25 µM
10,COc1ccc(/C=N/n2c(Cc3ccccc3Nc3c(Cl)cccc3Cl)nn(CN3CCCCC3)c2=S)cc1OC,12.5 µM
11,S=c1n(CN2CCOCC2)nc(Cc2ccccc2Nc2c(Cl)cccc2Cl)n1/N=C/c1ccccc1,0.2 µM
12,O=c1c2ccccc2nc2n(/N=C/c3ccncc3)c(Cc3ccccc3Nc3c(Cl)cccc3Cl)nn12,25 µM

# Test system: Mycobacterium tuberculosis
# Assay: Antitubercular activity Mycobacterium tuberculosis H37Rv assessed as growth inhibition after 30 days by agar microdilution method
# Format: functional
# Conditions: not given
# Method in brief: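 M. tuberculosis H37Rv (ATCC 27294) grown on L-J medium, harvested in 0.85% saline with 0.05% Tween-80. Compounds, from a DMSO stock, were added as twofold dilutions to Middlebrook 7H10 agar with OADC in tubes. After 30 days of incubation, tubes were compared with untreated H37Rv control tubes. The lowest concentration giving complete inhibition of colonies was reported.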
row,Structure (SMILES),MIC
1,NNC(=O)c1ccncc1 [ISONIAZID],< 0.2 µM
2,O=c1c2ccccc2nc2n(/N=C/c3ccccc3)c(Cc3ccccc3Nc3c(Cl)cccc3Cl)nn12,12.5 µM
3,COc1ccc(/C=N/n2c(Cc3ccccc3Nc3c(Cl)cccc3Cl)nn(CN3CCCCC3)c2=S)cc1,12.5 µM
4,O=c1c2ccccc2nc2n(/N=C/c3cccs3)c(Cc3ccccc3Nc3c(Cl)cccc3Cl)nn12,12.5 µM
5,COc1ccc(/C=N/n2c(Cc3ccccc3Nc3c(Cl)cccc3Cl)nn(CN3CCOCC3)c2=S)cc1OC,6.25 µM
6,S=c1n(CN2CCCCC2)nc(Cc2ccccc2Nc2c(Cl)cccc2Cl)n1/N=C/c1ccccc1,6.25 µM
7,S=c1n(CN2CCOCC2)nc(Cc2ccccc2Nc2c(Cl)cccc2Cl)n1/N=C/c1cccs1,3.12 µM
8,COc1ccc(/C=N/n2c(Cc3ccccc3Nc3c(Cl)cccc3Cl)nn(CN3CCCCC3)c2=S)cc1OC,6.25 µM
9,S=c1n(CN2CCOCC2)nc(Cc2ccccc2Nc2c(Cl)cccc2Cl)n1/N=C/c1ccccc1,0.2 µM

# Test system: Staphylococcus aureus
# Assay: Antibacterial activity Staphylococcus aureus ATCC-25923 assessed as growth inhibition after 24 hrs by twofold serial dilution technique
# Format: functional
# Conditions: ATCC-25923, 24 h
# Method in brief: (§1)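 Tube twofold serial dilution of compounds dissolved in DMSO, under aseptic conditions. Solvent, growth (negative) and drug (ampicillin) controls were run alongside. Tubes were incubated 24 h at 37 °C. MIC was taken as the lowest concentration giving apparent complete inhibition of growth. Strains were first screened by cup plate method.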
row,Structure (SMILES),MIC
1,O=c1c2ccccc2nc2n(/N=C/c3ccccc3)c(Cc3ccccc3Nc3c(Cl)cccc3Cl)nn12,12.5 µM
2,COc1ccc(/C=N/n2c(Cc3ccccc3Nc3c(Cl)cccc3Cl)nn(CN3CCCCC3)c2=S)cc1,12.5 µM
3,O=C1CSC(c2cccs2)N1n1c(Cc2ccccc2Nc2c(Cl)cccc2Cl)n[nH]c1=S (stereo not drawn),12.5 µM
4,O=c1c2ccccc2nc2n(/N=C/c3cccs3)c(Cc3ccccc3Nc3c(Cl)cccc3Cl)nn12,12.5 µM
5,COc1ccc(/C=N/n2c(Cc3ccccc3Nc3c(Cl)cccc3Cl)nn(CN3CCOCC3)c2=S)cc1OC,12.5 µM
6,CC1(C)S[C@@H]2[C@H](NC(=O)[C@H](N)c3ccccc3)C(=O)N2[C@H]1C(=O)O [AMPICILLIN],6.25 µM
7,S=c1n(CN2CCCCC2)nc(Cc2ccccc2Nc2c(Cl)cccc2Cl)n1/N=C/c1ccccc1,12.5 µM
8,S=c1n(CN2CCOCC2)nc(Cc2ccccc2Nc2c(Cl)cccc2Cl)n1/N=C/c1cccs1,6.25 µM
9,O=c1c2ccccc2nc2n(/N=C/c3ccco3)c(Cc3ccccc3Nc3c(Cl)cccc3Cl)nn12,12.5 µM
10,COc1ccc(/C=N/n2c(Cc3ccccc3Nc3c(Cl)cccc3Cl)nn(CN3CCCCC3)c2=S)cc1OC,12.5 µM
11,S=c1n(CN2CCOCC2)nc(Cc2ccccc2Nc2c(Cl)cccc2Cl)n1/N=C/c1ccccc1,6.25 µM
12,O=c1c2ccccc2nc2n(/N=C/c3ccncc3)c(Cc3ccccc3Nc3c(Cl)cccc3Cl)nn12,100 µM

# Test system: Bacillus spizizenii
# Assay: Antibacterial activity Bacillus Bacillus subtilis ATCC 6633 assessed as growth inhibition after 24 hrs by twofold serial dilution technique
# Format: functional
# Conditions: ATCC 6633, 24 h
# Method in brief: as §1
row,Structure (SMILES),MIC
1,O=c1c2ccccc2nc2n(/N=C/c3ccccc3)c(Cc3ccccc3Nc3c(Cl)cccc3Cl)nn12,12.5 µM
2,COc1ccc(/C=N/n2c(Cc3ccccc3Nc3c(Cl)cccc3Cl)nn(CN3CCCCC3)c2=S)cc1,12.5 µM
3,O=C1CSC(c2cccs2)N1n1c(Cc2ccccc2Nc2c(Cl)cccc2Cl)n[nH]c1=S (stereo not drawn),12.5 µM
4,O=c1c2ccccc2nc2n(/N=C/c3cccs3)c(Cc3ccccc3Nc3c(Cl)cccc3Cl)nn12,12.5 µM
5,COc1ccc(/C=N/n2c(Cc3ccccc3Nc3c(Cl)cccc3Cl)nn(CN3CCOCC3)c2=S)cc1OC,12.5 µM
6,CC1(C)S[C@@H]2[C@H](NC(=O)[C@H](N)c3ccccc3)C(=O)N2[C@H]1C(=O)O [AMPICILLIN],6.25 µM
7,S=c1n(CN2CCCCC2)nc(Cc2ccccc2Nc2c(Cl)cccc2Cl)n1/N=C/c1ccccc1,25 µM
8,S=c1n(CN2CCOCC2)nc(Cc2ccccc2Nc2c(Cl)cccc2Cl)n1/N=C/c1cccs1,12.5 µM
9,O=c1c2ccccc2nc2n(/N=C/c3ccco3)c(Cc3ccccc3Nc3c(Cl)cccc3Cl)nn12,12.5 µM
10,COc1ccc(/C=N/n2c(Cc3ccccc3Nc3c(Cl)cccc3Cl)nn(CN3CCCCC3)c2=S)cc1OC,25 µM
11,S=c1n(CN2CCOCC2)nc(Cc2ccccc2Nc2c(Cl)cccc2Cl)n1/N=C/c1ccccc1,6.25 µM
12,O=c1c2ccccc2nc2n(/N=C/c3ccncc3)c(Cc3ccccc3Nc3c(Cl)cccc3Cl)nn12,100 µM

# Test system: Escherichia coli
# Assay: Antibacterial activity Escherichia coli ATCC-25922 assessed as growth inhibition after 24 hrs by twofold serial dilution technique
# Format: functional
# Conditions: ATCC-25922, 24 h
# Method in brief: as §1
row,Structure (SMILES),MIC
1,O=c1c2ccccc2nc2n(/N=C/c3ccccc3)c(Cc3ccccc3Nc3c(Cl)cccc3Cl)nn12,12.5 µM
2,COc1ccc(/C=N/n2c(Cc3ccccc3Nc3c(Cl)cccc3Cl)nn(CN3CCCCC3)c2=S)cc1,6.25 µM
3,O=C1CSC(c2cccs2)N1n1c(Cc2ccccc2Nc2c(Cl)cccc2Cl)n[nH]c1=S (stereo not drawn),12.5 µM
4,O=c1c2ccccc2nc2n(/N=C/c3cccs3)c(Cc3ccccc3Nc3c(Cl)cccc3Cl)nn12,12.5 µM
5,COc1ccc(/C=N/n2c(Cc3ccccc3Nc3c(Cl)cccc3Cl)nn(CN3CCOCC3)c2=S)cc1OC,6.25 µM
6,CC1(C)S[C@@H]2[C@H](NC(=O)[C@H](N)c3ccccc3)C(=O)N2[C@H]1C(=O)O [AMPICILLIN],< 6.25 µM
7,S=c1n(CN2CCCCC2)nc(Cc2ccccc2Nc2c(Cl)cccc2Cl)n1/N=C/c1ccccc1,12.5 µM
8,S=c1n(CN2CCOCC2)nc(Cc2ccccc2Nc2c(Cl)cccc2Cl)n1/N=C/c1cccs1,6.25 µM
9,O=c1c2ccccc2nc2n(/N=C/c3ccco3)c(Cc3ccccc3Nc3c(Cl)cccc3Cl)nn12,12.5 µM
10,COc1ccc(/C=N/n2c(Cc3ccccc3Nc3c(Cl)cccc3Cl)nn(CN3CCCCC3)c2=S)cc1OC,25 µM
11,S=c1n(CN2CCOCC2)nc(Cc2ccccc2Nc2c(Cl)cccc2Cl)n1/N=C/c1ccccc1,12.5 µM
12,O=c1c2ccccc2nc2n(/N=C/c3ccncc3)c(Cc3ccccc3Nc3c(Cl)cccc3Cl)nn12,25 µM

# Test system: Pseudomonas aeruginosa
# Assay: Antibacterial activity Pseudomonas aeruginosa ATCC-27853 assessed as growth inhibition after 24 hrs by twofold serial dilution technique
# Format: functional
# Conditions: ATCC-27853, 24 h
# Method in brief: as §1
row,Structure (SMILES),MIC
1,O=c1c2ccccc2nc2n(/N=C/c3ccccc3)c(Cc3ccccc3Nc3c(Cl)cccc3Cl)nn12,12.5 µM
2,COc1ccc(/C=N/n2c(Cc3ccccc3Nc3c(Cl)cccc3Cl)nn(CN3CCCCC3)c2=S)cc1,12.5 µM
3,O=C1CSC(c2cccs2)N1n1c(Cc2ccccc2Nc2c(Cl)cccc2Cl)n[nH]c1=S (stereo not drawn),12.5 µM
4,O=c1c2ccccc2nc2n(/N=C/c3cccs3)c(Cc3ccccc3Nc3c(Cl)cccc3Cl)nn12,12.5 µM
5,COc1ccc(/C=N/n2c(Cc3ccccc3Nc3c(Cl)cccc3Cl)nn(CN3CCOCC3)c2=S)cc1OC,12.5 µM
6,CC1(C)S[C@@H]2[C@H](NC(=O)[C@H](N)c3ccccc3)C(=O)N2[C@H]1C(=O)O [AMPICILLIN],< 6.25 µM
7,S=c1n(CN2CCCCC2)nc(Cc2ccccc2Nc2c(Cl)cccc2Cl)n1/N=C/c1ccccc1,25 µM
8,S=c1n(CN2CCOCC2)nc(Cc2ccccc2Nc2c(Cl)cccc2Cl)n1/N=C/c1cccs1,12.5 µM
9,O=c1c2ccccc2nc2n(/N=C/c3ccco3)c(Cc3ccccc3Nc3c(Cl)cccc3Cl)nn12,12.5 µM
10,COc1ccc(/C=N/n2c(Cc3ccccc3Nc3c(Cl)cccc3Cl)nn(CN3CCCCC3)c2=S)cc1OC,25 µM
11,S=c1n(CN2CCOCC2)nc(Cc2ccccc2Nc2c(Cl)cccc2Cl)n1/N=C/c1ccccc1,12.5 µM
12,O=c1c2ccccc2nc2n(/N=C/c3ccncc3)c(Cc3ccccc3Nc3c(Cl)cccc3Cl)nn12,100 µM

# Test system: not listed separately
# Assay: Cytotoxicity against african green monkey Vero cells after 72 hrs by MTT assay
# Format: cell-based
# Conditions: chlorocebus sabaeus
# Method in brief: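 After media removal and a PBS wash, dilutions were added with DMSO control, then incubated 72 h at 37 °C, 5% CO2. Cells were washed, given MTT for 3 h in the dark, and solubilized in DMSO 1–2 h. CC50 was extrapolated from plotted % inhibition (100 − % viability) against concentration.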
row,Structure (SMILES),CC50 at 72 h
1,COc1ccc(/C=N/n2c(Cc3ccccc3Nc3c(Cl)cccc3Cl)nn(CN3CCOCC3)c2=S)cc1OC,> 300 µM
2,S=c1n(CN2CCCCC2)nc(Cc2ccccc2Nc2c(Cl)cccc2Cl)n1/N=C/c1ccccc1,> 300 µM
3,S=c1n(CN2CCOCC2)nc(Cc2ccccc2Nc2c(Cl)cccc2Cl)n1/N=C/c1cccs1,> 300 µM
4,S=c1n(CN2CCOCC2)nc(Cc2ccccc2Nc2c(Cl)cccc2Cl)n1/N=C/c1ccccc1,> 300 µM

# Test system: not listed separately
# Assay: Cytotoxicity against human HepG2 cells after 72 hrs by MTT assay
# Format: cell-based
# Conditions: not given
row,Structure (SMILES),CC50 at 72 h
1,COc1ccc(/C=N/n2c(Cc3ccccc3Nc3c(Cl)cccc3Cl)nn(CN3CCOCC3)c2=S)cc1OC,282 µM
2,S=c1n(CN2CCCCC2)nc(Cc2ccccc2Nc2c(Cl)cccc2Cl)n1/N=C/c1ccccc1,> 300 µM
3,S=c1n(CN2CCOCC2)nc(Cc2ccccc2Nc2c(Cl)cccc2Cl)n1/N=C/c1cccs1,250 µM
4,S=c1n(CN2CCOCC2)nc(Cc2ccccc2Nc2c(Cl)cccc2Cl)n1/N=C/c1ccccc1,> 300 µM
